Results pooled from the literature.
Compare with care: the assays were run in different laboratories.
Observed: cell growth or viability

Compound | cell line | method | time | IC50 [nM]
Cc1cc(C)cc(COc2cc3c(cc2OCc2cc(C)cc(C)c2)C2CC(O)(Cc4cn(CCC(=O)Nc5cccc6c5C(=O)N(C5CCC(=O)NC5=O)C6=O)nn4)CC(C)N2CC3)c1 (stereo not drawn) | ASPC1 | MTT | – | 3290
COc1cc(C(=O)c2cc(C#Cc3ccc(C)cc3)sc2N)cc(OC)c1OC | Molt4/C8 | – | – | > 10000
Cc1cccc(-n2ncc(Br)c(Br)c2=O)c1 | NCI-H358 | resazurin | 96 h | 210
Cc1cc(C)cc(COc2cc3c(cc2OCc2cc(C)cc(C)c2)[C@H]2C[C@](O)(Cc4cn(Cc5ccc(NC(=O)/C=C/CN(C)C)cc5)nn4)C[C@H](C)N2CC3)c1 | ASPC1 | MTT | – | 434
Cc1nc(Nc2ncc(C(=O)Nc3c(C)cccc3Cl)s2)cc(N2CCN(CCO)CC2)n1 | HPAF-II | MTT | – | ~10000
Cc1cc(C)cc(COc2cc3c(cc2OCc2cc(C)cc(C)c2)C2CC(O)(Cc4cn(CCCCCCOc5cccc6c5C(=O)N(C5CCC(=O)NC5=O)C6=O)nn4)CC(C)N2CC3)c1 (stereo not drawn) | ASPC1 | MTT | – | 880
O=C(Nc1cc(OCCN2CCCC2)c2ccccc2n1)c1cc(Cl)cc(C(=O)Nc2cc(OCCN3CCCC3)c3ccccc3n2)n1 | WI-38 | ATP luminescence | 72 h | 13700
COc1ccc(C[C]2([Ti+2][C]3(Cc4ccc(OC)cc4)C=CC=C3)C=CC=C2)cc1.[Cl-].[Cl-] | CAKI-1 | XTT | 24 h | > 200000
COc1cc(C(=O)c2cc(CCc3ccc(C)cc3)sc2N)cc(OC)c1OC | Molt4/C8 | – | – | > 10000
Cc1cc(C)cc(COc2cc3c(cc2OCc2cc(C)cc(C)c2)[C@@H]2C[C@@](O)(Cc4cn(Cc5ccc(S(C)(=O)=O)cc5)nn4)C[C@@H](C)N2CC3)c1 | ASPC1 | MTT | – | 513
COc1cccc2c1C(=O)c1c(O)c3c(c(O)c1C2=O)C[C@@](O)(C(=O)CO)C[C@@H]3O[C@H]1C[C@H](N)[C@H](O)[C@H](C)O1 | HME1 | WST-1 | 72 h | 50
C#CCOc1cc(C(=O)Nc2cc(OCCCN)c3ccccc3n2)nc(C(=O)Nc2cc(OCCCN)c3ccccc3n2)c1 | WI-38 | ATP luminescence | 72 h | 3500
Cc1ccc2[nH]c(=O)c3cc(C(=O)NCCCN(C)Cc4ccccc4)sc3c2c1 | HPAF-II | MTT | 24 h | 22400
CC(C)C[C@H](NC(=O)[C@H](Cc1ccccc1)NC(=O)c1cnccn1)B(O)O | EFM-192A | ATP luminescence | – | 6.9
Nc1ccn([C@@H]2O[C@H](CO)[C@@H](O)C2(F)F)c(=O)n1 | HPAF-II | MTT | – | 1450
C[C@H]1CNC(=O)c2cnn3ccc(nc23)N[C@H](C)c2cc(F)ccc2O1 | HCC827 | MTT | 72 h | 430
COc1cc(C(=O)Nc2cc(OC)c3ccccc3n2)nc(C(=O)Nc2cc(OC)c3ccccc3n2)c1 | WI-38 | ATP luminescence | 72 h | > 40000
COC(C)(C)CCC[C@](C)(O)[C@H]1CC[C@]2(C)[C@@H]1[C@H](O)C[C@@H]1[C@@]3(C)CC[C@H](O)C(C)(C)[C@@H]3CC[C@]12C | NCI-H358 | MTT | 72 h | 19100
O=C(Nc1ccc(Cl)cc1)c1ccc([N+](=O)[O-])o1 | NHBE | resazurin | 96 h | 21400
CCN1C(=O)N(c2c(F)c(OC)cc(OC)c2F)Cc2cnc3[nH]c(CN4CCOCC4)cc3c21 | RT-4 | ATP luminescence | 96 h | 5.03
O=c1c(O[C@@H]2O[C@H](CO)[C@@H](O)[C@H](O)[C@H]2O)c(-c2ccc(O)c(O)c2)oc2cc(O)cc(O)c12 | RT-4 | ATP luminescence | 72 h | 20100

Compound | cell line | method | time | IC50 [nM]
CC(C)c1n[nH]c2c(Nc3ccccc3)nc(CNCc3ccccc3)cc12 | WI-38 | MTS | 48 h | 7000
NCCOc1cc(NC(=O)c2cccc(C(=O)Nc3cc(OCCN)c4ccccc4n3)n2)nc2ccccc12 | WI-38 | ATP luminescence | 72 h | 1100
C=C(C)C(=O)Nc1ccc(-c2c(-c3ccc(Oc4nccc(C)n4)c(F)c3)c3c(N)ncnc3n2C)cc1 | AN3-CA | ATP luminescence | 96 h | 13.7
NCCCOc1cc(NC(=O)c2cccc(C(=O)Nc3cc(OCCCN)c4ccccc4n3)n2)nc2ccccc12 | WI-38 | ATP luminescence | 72 h | 1600
O=c1c(O)c(-c2ccc(O)c(O)c2)oc2cc(O)cc(O)c12 | RT-4 | ATP luminescence | 72 h | 92400
NCCCOc1cc(NC(=O)c2cc(OCCN)cc(C(=O)Nc3cc(OCCCN)c4ccccc4n3)n2)nc2ccccc12 | WI-38 | ATP luminescence | 72 h | 10600
Cc1cc(C)cc(COc2cc3c(cc2OCc2cc(C)cc(C)c2)[C@H]2C[C@](O)(Cc4cn(Cc5ccc(C#N)cc5)nn4)C[C@H](C)N2CC3)c1 | ASPC1 | MTT | – | 632
CC(C)c1ccc(C2C(C#N)=C3N=C(N)c4ccccc4N3C3=C2C(=O)CCC3)cc1 (stereo not drawn) | HMC3 | imaging | – | 49100
c1csc([I+]c2cccs2)c1 | LS174T | trypan blue | 48 h | ~2500
Clc1ccc(COc2cncc(-c3cnn(C4CCNCC4)c3)c2)c(Cl)c1 | HMC3 | imaging | – | 5180
C/C=C/C(=O)Nc1ccc(Cn2cc(C[C@@]3(O)C[C@@H]4c5cc(OCc6cc(C)cc(C)c6)c(OCc6cc(C)cc(C)c6)cc5CCN4[C@@H](C)C3)nn2)cc1 | ASPC1 | MTT | – | 553
CNc1ncc2cc(-c3ccc(-c4cccc(C)n4)cc3Cl)c(=O)n(C[C@H]3OC[C@H](N)CO3)c2n1 | HPAF-II | MTT | 24 h | 30200
C=CC(=O)Nc1cc(Nc2nccc(-c3cn(C)c4ccccc34)n2)c(OC)cc1N(C)CCN(C)C | HCC827 | ATP luminescence | 72 h | 2.6
Cc1c[nH]c(/C=C2\C(=O)Nc3ccccc32)c1CCC(=O)O | RT-4 | MTT | 5 days | 2000
N=C(Nc1ccccc1)c1cc2c(-c3ccccc3)n[nH]c2c(Nc2ccccc2)n1 | WI-38 | MTS | 48 h | 1430
Cc1cc(C)cc(COc2cc3c(cc2OCc2cc(C)cc(C)c2)[C@H]2C[C@](O)(Cc4cn(Cc5ccncc5)nn4)C[C@H](C)N2CC3)c1 | ASPC1 | MTT | – | 525
COc1cc(Nc2nccc(-c3cnn4nc(OC)ccc34)n2)cc(C(F)(F)F)c1 | HCC827 | ATP luminescence | – | 970
O=C(Nc1cc(OCCN2CCCC2)c2ccccc2n1)c1cc(OCCN2CCCC2)cc(C(=O)Nc2cc(OCCN3CCCC3)c3ccccc3n2)n1 | WI-38 | ATP luminescence | 72 h | 2100
Cc1cc(C)cc(COc2cc3c(cc2OCc2cc(C)cc(C)c2)[C@H]2C[C@](O)(Cc4cn(Cc5ccc(-c6ccccc6)cc5)nn4)C[C@H](C)N2CC3)c1 | ASPC1 | MTT | – | 703
NCCOc1cc(NC(=O)c2cc(OCc3c[nH]nn3)cc(C(=O)Nc3cc(OCCN)c4ccccc4n3)n2)nc2ccccc12 | WI-38 | ATP luminescence | 72 h | 39700
CCN1CCN(c2ccc(Nc3cc(N(C)C(=O)Nc4c(Cl)c(OC)cc(OC)c4Cl)ncn3)cc2)CC1 | RT-4 | ATP luminescence | 96 h | 9.36
